PMC4715857 (Osteoporosis International, 2015)
Where two headings read alike, the source gives them in different places.

Experiments:
serum CTX-I [1] = conditions: cited from earlier work; for serum CTX reduction: postmenopausal women
urinary CTX-I [2] = assay: Urinary CTX-I/creatinine bone resorption marker; assay type: in vivo, healthy postmenopausal women; conditions: 150 mg SRT once daily 5 days
How it was run: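 Urinary CTX-I was measured by Urine CrossLaps ELISA and normalized to creatinine. Baseline urine was taken on day −1, and postdose urine on days 1 and 5, with collection at 08:00 (morning dosing) or 20:00 (evening dosing). Dosing was 150 mg sustained-release tablet once daily for 5 days, fed. Results expressed as % change from time-matched baseline; 24-h AUE compared by ANCOVA, with post-hoc repeated-measures analysis.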

[3] = Safety assessments / adverse events; assay type: in vivo, healthy postmenopausal women; conditions: 150 mg once daily for 5 days per period
How it was run: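 Each crossover period (5 days' dosing) included clinical laboratory tests, vital signs, 12-lead ECG and physical examination on admission and at follow-up. Vital signs were also taken at baseline, on all treatment days and at discharge. Adverse events were coded with MedDRA version 14.1. Fourteen subjects were in the safety analysis, and data were summarized in SAS.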

serum CTX-I [4] = assay: Serum CTX-I bone resorption marker; assay type: in vivo, healthy postmenopausal women; conditions: for time over which >60% suppression of CTX-I was sustained: 150-mg SRT for 5 days
How it was run: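 Serum CTX-I was measured by CrossLaps ELISA. Baseline profile on day −1 via cannula at set clock times over 24 h, ending just before the first dose (08:00 morning, 20:00 evening period). Results expressed as % change from clock-time-matched baseline; 24-h AUE compared morning vs evening by ANCOVA, with post-hoc repeated-measures analysis.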

[5] = 100 mg sustained-release tablet (SRT), morning, repeat administration ref 7, 8; cited from earlier work
bone strength = conditions: ovariectomized rats ref 5; cited from earlier work
[6] = Plasma ONO-5334 pharmacokinetics; assay type: in vivo, healthy postmenopausal women; conditions: day 5, 150 mg SRT, morning regimen
How it was run: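 Oral sustained-release tablet, 150 mg once daily for 5 days per period, fed. Randomized crossover with ≥10-day washout. Blood taken via IV cannula over 12 h on day 1 and 24 h on day 5, hourly 1–6 h postdose. Plasma solid-phase extracted and assayed by validated LC-MS/MS (LLOQ 0.02 ng/mL). Cmax, Tmax and AUC24h derived noncompartmentally; day-5 morning/evening geometric mean ratios with 90% CI by ANOVA; Tmax by Wilcoxon signed rank test.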

[7] = system: bone mineral density (BMD); conditions: postmenopausal women with osteoporosis, 24 months of therapy ref 6; cited from earlier work
serum CTX-I [8] = conditions: oral calcitonin, healthy postmenopausal women ref 15; cited from earlier work
bone resorption markers = conditions: premenopausal women ref 14, cited from earlier work
urinary CTX-I [9] = conditions: 12 weeks of treatment, healthy postmenopausal women ref 30; cited from earlier work

**Q.** For CCCN1CCN(c2ccc(C(=O)NC3(C(=O)NCC#N)CCCCC3)cc2)CC1 [balicatib], which “serum CTX reduction” value (serum CTX-I [1]; 1-year study ref 22) is on record?
**A.** The value was 61%.

**Q.** What does the source list for C[C@@H]1CS/C(=N\NC(=O)C(=O)[C@@H](NC(=O)C2CCCCCC2)C2CCOCC2)N1C [ONO-5334]?
**A.** greater suppression of 24-h urinary CTX-I/creatinine AUE, morning than evening (urinary CTX-I [2]): 7%; laboratory safety data, vital signs, electrocardiogram or physical examinations [3]: no clinically relevant; safety findings [3]: no safety findings of concern; greater suppression of 24-h serum CTX-I AUE, morning than evening (serum CTX-I [4]; 150 mg SRT once daily 5 days): 6%; duration of impact on bone resorption (serum CTX-I [4]; 150-mg SRT): ≥ 24 h; time of lowest serum CTX-I levels postdose (serum CTX-I [4]; after morning and evening administration): 8 h; plasma ONO-5334 concentration required to produce 60% reduction of serum CTX-I (serum CTX-I [4]; day 5, scatter plot of plasma concentration vs serum CTX-I %CFB, both regimens): ≥ 10 ng/mL; time over which >60% suppression of CTX-I was sustained (serum CTX-I [4]; evening administration): 12 h; CTX-I suppression over 24 h (serum CTX-I [4]; morning administration, 150 mg SRT for 5 days): > 60%; time over which >60% suppression of CTX-I was sustained (serum CTX-I [4]; morning administration): 24 h; mean half-life [5]: 15 h; median time to maximum plasma concentration (Tmax) [5]: 4 h; effect on bone strength (bone strength): improved bone strength; suppression of serum CTX-I (serum CTX-I [1]): approximately 60%; mean trough plasma concentration [6]: 9.4 ng/mL; effect on cortical and trabecular bone mineral density (BMD) [7]: significantly improved

**Q.** With calcitonin [oral calcitonin] as the compound, how does the “duration of impact on bone resorption” value (serum CTX-I [8]) read?
**A.** The value was “about 12 h”.

**Q.** Which results are given for [Ca] [elemental calcium, calcium]?
**A.** effect on bone resorption (bone resorption markers; 1000 mg at bedtime): suppressed nighttime increases of bone resorption; effect on bone resorption (bone resorption markers; 1000 mg, morning administration): no effect

**Q.** For NCCCC(O)(P(=O)(O)O)P(=O)(O)O [alendronate], which “Serum CTX-I decreases” value (serum CTX-I [1]; following 30–36 months of therapy ref 28, 29) is on record?
**A.** Its value is 67–70%.

**Q.** What about the “urinary CTX-I reduction” value (urinary CTX-I [9]) of the same compound?
**A.** Its value is 53%.

**Q.** With CC(C)(F)C[C@H](N[C@@H](c1ccc(-c2ccc(S(C)(=O)=O)cc2)cc1)C(F)(F)F)C(=O)NC1(C#N)CC1 [odanacatib] as the compound, how does the “suppression of serum CTX-I” value (serum CTX-I [1]) read?
**A.** The value was “approximately 60%”.

**Q.** And the “continuous reductions of serum CTX-I” value (serum CTX-I [1]; postmenopausal women with low BMD, following 5 years of treatment ref 4)?
**A.** The value was 55%.

**Q.** What about the “reductions of serum CTX-I” value (serum CTX-I [1]; postmenopausal women with low BMD, once-weekly, most of the first year of treatment ref 25) of the same compound?
**A.** The value was greater than 60%.

**Q.** And the “serum CTX reduction” value (serum CTX-I [1]; single or repeated doses for 3 weeks ref 23, 24)?
**A.** The value was 62–66%.
